Data: article PMC4455945 (Journal of the American Chemical Society, 2015)
Each block holds one compound with its values, some of them ahead of it. Peptide text beside a SMILES is read from it. * marks the point of attachment. Cbz = O=C(OCc1ccccc1)*

Key:
Purified 26S proteasome = Purified 26S proteasome (Homo sapiens, UniProt P20618+P28074); test: Cleavage of Suc-LLVY-AMC by purified 26S proteasome; format: biochemical
Rpn13 [1] = biological target: T1, Rpn13 (Homo sapiens, UniProt Q16186); test: FP competition against fluorescently labeled 11 bound to Rpn13; format: binding; conditions: increasing amounts of competitor
Procedure, shortened: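 Rpn13 pre-incubated with fluorescein-labelled test peptoid to form the complex, then challenged with increasing amounts of unlabelled competitor: either a covalent Rpn13 inhibitor reported to react at Cys88, or the unlabelled form of the same peptoid. Read-out is the change in fluorescence polarization.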

Rpn13 [2] = biological target: T1, Rpn13; conditions: assay not described; cited from earlier work
HEK-293T cells = test: Cell viability of HEK-293T cells; format: cell-based; conditions: concentration of 100 μM
Procedure, shortened: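 HEK-293T cells were tested alongside multiple myeloma lines after exposure to test peptoids. Viability was read as fluorescence (RFU).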

HEK293-T cells = test: Anti-Ub Western blot of poly-ubiquitin conjugates in HEK293-T cells; format: cell-based; conditions: relative to vehicle-treated cells

T1 sequence (Q16186 whole entry): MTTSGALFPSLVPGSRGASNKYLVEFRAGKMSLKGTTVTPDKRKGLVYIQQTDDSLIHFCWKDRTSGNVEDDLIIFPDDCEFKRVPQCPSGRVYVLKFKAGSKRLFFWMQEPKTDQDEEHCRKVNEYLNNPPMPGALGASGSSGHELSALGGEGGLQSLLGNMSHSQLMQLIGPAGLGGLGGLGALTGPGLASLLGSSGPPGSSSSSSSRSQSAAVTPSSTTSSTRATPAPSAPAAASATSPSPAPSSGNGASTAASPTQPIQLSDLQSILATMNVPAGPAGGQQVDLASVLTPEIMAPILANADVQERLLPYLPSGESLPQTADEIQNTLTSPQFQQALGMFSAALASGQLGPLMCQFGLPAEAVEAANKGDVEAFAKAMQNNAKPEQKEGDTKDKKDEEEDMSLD

effect on hydrolysis of the fluorogenic peptide (fluorescence) (Purified 26S proteasome): dose-sensitive decrease of fluorescence
SMILES: CC(C)C[C@H](NC(=O)[C@H](Cc1ccccc1)NC(=O)c1cnccn1)B(O)O [Bortezomib]

SMILES: Cl.N[C@@H](Cc1ccccc1)C(=O)N1C/C(=C/c2ccc(Cl)c(Cl)c2)C(=O)/C(=C\c2ccc(Cl)c(Cl)c2)C1 [RA-190]
competition of the fluorescently labeled 11-Rpn13 complex (FP signal) (Rpn13 [1]): insensitive
IC50 (Rpn13 [2]): 0.1 µM

SMILES: CC(C)C[C@@H](C=O)NC(=O)[C@H](CC(C)C)NC(=O)[C@H](CC(C)C)NC(=O)OCc1ccccc1 [MG-132] (Cbz-Leu-Leu-Leu-aldehyde)
cell death of HEK-293T cells at 100 μM (HEK-293T cells): no significant cell death
accumulation of ubiquitylated proteins (HEK293-T cells): accumulation of ubiquitylated proteins does occur
